Reference: ChEMBL document CHEMBL4425124, “Structure-Activity Relationship Studies on Tetrahydroisoquinoline Derivatives: [4'-(6,7-Dimethoxy-3,4-dihydro-1H-isoquinolin-2-ylmethyl)biphenyl-4-ol] (MC70) Conjugated through Flexible Alkyl Chains with Furazan Moieties Gives Rise to Potent and Selective Ligands of P-glycoprotein” (J Med Chem, 2016)

Assays:
[1] = target: T1, ATP-dependent translocase ABCB1 (Homo sapiens, UniProt P08183); assay: Inhibition of MDR1 (unknown origin) expressed in MDCK cells assessed as decrease in calcein-AM transport after 30 mins by fluorescence assay; format: cell-based
How it was run: (§1)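 MDCK-MDR1 or MDCK-MRP1 cells (50,000/well) grown to confluence overnight. Compounds in medium preincubated 30 min at 37 °C, then calcein-AM (2.5 μM final, in PBS) added for 30 min. Three ice-cold PBS washes; fluorescence read at ex 485/em 535 nm. Increase over untreated basal fluorescence fitted against log[dose] for EC50. Mean of three independent experiments, duplicate samples.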

[2] = target: Multidrug resistance-associated protein 1 (Homo sapiens, UniProt P33527); assay: Inhibition of MRP1 (unknown origin) expressed in MDCK cells assessed as decrease in calcein-AM transport at 10^-4 M after 30 mins by fluorescence assay; format: cell-based; conditions: 0.5 h, 100 µM; how it was run: as §1
[3] = target: P-gp (ABCB1) (Homo sapiens, UniProt P08183); assay: Substrate activity at p-gp in human Caco2 cells assessed as ratio of apparent permeability across basolateral to apical over apical to basolateral side at 100 uM after 120 mins by UV-Vis spectroscopy; format: ADME, cell-based; conditions: Caco-2
How it was run: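 Caco-2 monolayers cultured 21 days, with TEER checked before and after the experiment. Compounds at 100 μM in HBSS pH 7.4, applied apical or basolateral, 120 min at 37 °C after 30 min buffer preincubation. Acceptor concentration measured by UV–vis. Papp = [VA/(area×time)]×([drug]acceptor/[drug]initial), area 0.11 cm², 7200 s. Two independent experiments.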

[4] = target: T1, ATP-dependent translocase ABCB1; assay: Activation of MDR1 (unknown origin) ATPase activity expressed in MDCK cells assessed as decrease in ATP level after 2 hrs by ATPlite assay; format: cell-based
How it was run: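 MDCK-MDR1 cells seeded at 2x10⁴/well, grown overnight at 37 °C, 5% CO₂, then exposed to test compounds in complete medium at varying concentrations for 2 h. Cells lysed, luciferase substrate added, 10 min dark adaptation, luminescence read as cellular ATP level. Mean of three independent experiments, duplicate samples.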

[5] = target: T2, Broad substrate specificity ATP-binding cassette transporter ABCG2 (Homo sapiens, UniProt Q9UNQ0); assay: Inhibition of BCRP (unknown origin)
T2 sequence (Q9UNQ0 whole entry): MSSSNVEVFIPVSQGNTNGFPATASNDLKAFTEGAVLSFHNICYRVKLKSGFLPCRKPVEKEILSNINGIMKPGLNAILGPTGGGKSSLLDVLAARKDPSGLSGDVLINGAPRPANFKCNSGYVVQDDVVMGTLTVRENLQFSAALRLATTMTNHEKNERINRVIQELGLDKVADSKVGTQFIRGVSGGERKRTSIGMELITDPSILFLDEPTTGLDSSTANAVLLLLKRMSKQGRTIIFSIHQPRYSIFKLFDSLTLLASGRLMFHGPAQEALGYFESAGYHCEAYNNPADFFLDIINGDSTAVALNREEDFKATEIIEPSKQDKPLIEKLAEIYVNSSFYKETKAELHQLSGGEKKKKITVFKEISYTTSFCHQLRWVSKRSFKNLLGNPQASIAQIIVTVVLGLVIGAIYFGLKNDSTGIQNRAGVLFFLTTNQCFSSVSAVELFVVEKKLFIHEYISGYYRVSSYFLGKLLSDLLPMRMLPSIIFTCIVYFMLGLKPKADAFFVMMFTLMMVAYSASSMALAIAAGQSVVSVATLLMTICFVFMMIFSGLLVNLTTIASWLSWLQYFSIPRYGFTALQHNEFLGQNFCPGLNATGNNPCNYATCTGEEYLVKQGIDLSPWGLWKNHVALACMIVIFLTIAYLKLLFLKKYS

[6] = system: MDCK; assay: Cytotoxicity against MDCK cells expressing MDR1 assessed as inhibition of cell proliferation at 1 uM after 24 hrs by MTT assay; format: ADME, cell-based, Canis lupus familiaris; conditions: dog
How it was run: (§2)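 MTT growth assay. 30000 cells/well seeded on day 1; drugs added on day 2 over 0.1–100 μM, with solvent (ethanol, DMSO) controls. After 24 or 48 h, MTT 0.5 mg/mL for 3 h at 37 °C. Formazan dissolved in DMSO, absorbance read at 570 and 630 nm.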

[7] = system: MDCK; assay: Cytotoxicity against MDCK cells expressing MDR1 assessed as inhibition of cell proliferation at 0.1 uM after 48 hrs by MTT assay; format: ADME, cell-based, Canis lupus familiaris; conditions: dog; how it was run: as §2
[8] = system: MCF7; assay: Cytotoxicity against human MCF7 cells assessed as inhibition of cell proliferation at 0.1 uM after 24 hrs by MTT assay; format: cell-based; conditions: mcf7, 24 h; how it was run: as §2

P-gp (ABCB1), sequence (P08183 whole entry): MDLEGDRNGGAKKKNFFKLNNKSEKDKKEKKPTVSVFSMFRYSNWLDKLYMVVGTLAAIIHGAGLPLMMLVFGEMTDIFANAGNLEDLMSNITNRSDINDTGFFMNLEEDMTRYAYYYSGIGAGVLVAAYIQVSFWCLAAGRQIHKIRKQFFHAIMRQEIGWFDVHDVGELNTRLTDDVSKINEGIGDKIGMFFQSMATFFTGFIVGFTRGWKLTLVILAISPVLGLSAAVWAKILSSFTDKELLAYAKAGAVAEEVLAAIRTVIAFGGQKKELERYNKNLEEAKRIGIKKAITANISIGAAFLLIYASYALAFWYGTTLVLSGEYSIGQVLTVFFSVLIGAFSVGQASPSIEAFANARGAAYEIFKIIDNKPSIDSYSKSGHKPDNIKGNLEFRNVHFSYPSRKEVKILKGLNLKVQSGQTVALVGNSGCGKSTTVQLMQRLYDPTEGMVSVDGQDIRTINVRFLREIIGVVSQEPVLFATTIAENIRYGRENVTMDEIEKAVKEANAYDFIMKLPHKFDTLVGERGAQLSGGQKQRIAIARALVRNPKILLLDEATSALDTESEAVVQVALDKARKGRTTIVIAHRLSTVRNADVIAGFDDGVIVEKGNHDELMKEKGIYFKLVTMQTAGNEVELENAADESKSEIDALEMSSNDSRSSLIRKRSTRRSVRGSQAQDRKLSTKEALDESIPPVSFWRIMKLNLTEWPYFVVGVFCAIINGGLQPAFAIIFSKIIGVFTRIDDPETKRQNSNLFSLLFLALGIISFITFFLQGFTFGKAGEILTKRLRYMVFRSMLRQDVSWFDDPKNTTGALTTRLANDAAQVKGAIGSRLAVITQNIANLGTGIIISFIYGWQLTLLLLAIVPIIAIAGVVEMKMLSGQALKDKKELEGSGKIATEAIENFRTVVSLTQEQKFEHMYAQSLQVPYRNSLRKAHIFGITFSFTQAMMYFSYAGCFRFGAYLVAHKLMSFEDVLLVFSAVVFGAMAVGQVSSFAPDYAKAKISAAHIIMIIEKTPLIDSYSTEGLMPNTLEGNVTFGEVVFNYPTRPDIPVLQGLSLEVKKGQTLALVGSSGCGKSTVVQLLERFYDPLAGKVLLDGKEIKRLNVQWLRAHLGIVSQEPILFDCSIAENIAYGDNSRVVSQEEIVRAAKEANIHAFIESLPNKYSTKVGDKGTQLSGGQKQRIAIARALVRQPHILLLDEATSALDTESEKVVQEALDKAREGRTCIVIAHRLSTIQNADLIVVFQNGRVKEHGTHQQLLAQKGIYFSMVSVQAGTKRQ
T1 sequence (P08183 whole entry): as above
Multidrug resistance-associated protein 1, sequence (P33527 whole entry): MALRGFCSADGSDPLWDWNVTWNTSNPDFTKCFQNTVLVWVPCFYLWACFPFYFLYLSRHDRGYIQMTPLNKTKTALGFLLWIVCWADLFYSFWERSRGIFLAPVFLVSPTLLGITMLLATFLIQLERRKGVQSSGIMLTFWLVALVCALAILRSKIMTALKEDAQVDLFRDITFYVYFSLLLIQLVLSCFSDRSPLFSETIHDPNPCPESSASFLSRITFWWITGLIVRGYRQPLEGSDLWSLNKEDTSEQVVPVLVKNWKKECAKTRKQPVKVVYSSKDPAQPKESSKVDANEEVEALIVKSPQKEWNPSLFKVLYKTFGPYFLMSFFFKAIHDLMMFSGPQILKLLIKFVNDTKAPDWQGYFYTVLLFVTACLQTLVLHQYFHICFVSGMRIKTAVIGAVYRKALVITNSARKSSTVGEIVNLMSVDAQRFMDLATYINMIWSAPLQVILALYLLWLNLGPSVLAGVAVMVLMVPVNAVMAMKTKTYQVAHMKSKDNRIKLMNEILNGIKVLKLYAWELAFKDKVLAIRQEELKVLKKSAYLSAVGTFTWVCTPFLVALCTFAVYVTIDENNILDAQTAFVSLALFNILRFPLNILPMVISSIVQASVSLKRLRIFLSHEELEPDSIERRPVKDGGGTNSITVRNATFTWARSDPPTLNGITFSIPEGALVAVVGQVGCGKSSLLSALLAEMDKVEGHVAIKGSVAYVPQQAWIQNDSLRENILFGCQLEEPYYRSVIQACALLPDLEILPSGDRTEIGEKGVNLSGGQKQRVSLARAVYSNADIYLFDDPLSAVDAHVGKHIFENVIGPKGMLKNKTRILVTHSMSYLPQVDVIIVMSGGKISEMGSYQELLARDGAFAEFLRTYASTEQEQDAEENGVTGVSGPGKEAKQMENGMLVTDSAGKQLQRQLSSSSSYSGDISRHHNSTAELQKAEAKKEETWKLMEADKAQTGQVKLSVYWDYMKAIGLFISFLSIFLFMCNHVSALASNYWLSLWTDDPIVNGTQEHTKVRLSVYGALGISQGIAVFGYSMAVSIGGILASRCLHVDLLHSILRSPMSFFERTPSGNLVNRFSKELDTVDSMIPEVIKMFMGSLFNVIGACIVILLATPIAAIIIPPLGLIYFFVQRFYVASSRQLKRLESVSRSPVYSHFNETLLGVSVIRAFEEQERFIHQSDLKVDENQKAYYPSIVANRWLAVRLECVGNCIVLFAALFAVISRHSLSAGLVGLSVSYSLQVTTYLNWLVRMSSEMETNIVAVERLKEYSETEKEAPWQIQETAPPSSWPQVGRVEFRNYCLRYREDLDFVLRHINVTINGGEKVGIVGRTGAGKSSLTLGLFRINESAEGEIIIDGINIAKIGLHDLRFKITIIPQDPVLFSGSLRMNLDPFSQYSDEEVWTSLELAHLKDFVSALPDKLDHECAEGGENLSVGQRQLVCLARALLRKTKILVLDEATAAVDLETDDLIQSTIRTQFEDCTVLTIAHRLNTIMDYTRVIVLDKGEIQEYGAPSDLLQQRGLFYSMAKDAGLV

Structure (SMILES)	EC50 [1] [µM]	inhibition (INH) [2]	efflux ratio at 2 h, 100 µM [3]	Activity [4]	EC50 [5] [µM]	Activity [6]	Activity [7]	Activity [8]
COc1cc2c(cc1OC)CN(Cc1ccc(-c3ccc(OCCCOc4nonc4OCc4ccccc4)cc3)cc1)CC2	0.00097	Not Active	3	Not Active	> 100	Non-Toxic	Toxic	Toxic
COc1cc2c(cc1OC)CN(Cc1ccc(-c3ccc(OCCOc4nonc4OCc4ccccc4)cc3)cc1)CC2	0.29	Not Active	4.9	Not Active				
COc1cc2c(cc1OC)CN(Cc1ccc(-c3ccc(OCCCOc4nonc4C)cc3)cc1)CC2	0.35	Not Active	4	Not Active				
COc1cc2c(cc1OC)CN(Cc1ccc(-c3ccc(OCCOc4nonc4[S+]([O-])c4ccccc4)cc3)cc1)CC2 (configuration not stated)	0.0009	Not Active	4.6	Not Active	> 100	Non-Toxic	Toxic	Toxic
COc1cc2c(cc1OC)CN(Cc1ccc(-c3ccc(OCCCCOc4nonc4OC)cc3)cc1)CC2	0.29	Not Active	3	Not Active				
COc1cc2c(cc1OC)CN(Cc1ccc(-c3ccc(OCCCOc4nonc4C#N)cc3)cc1)CC2	1.05	Not Active	4.9	Not Active				
COc1cc2c(cc1OC)CN(Cc1ccc(-c3ccc(OCCCOc4nonc4OC)cc3)cc1)CC2	0.054	Not Active	3.2	Not Active				
COc1cc2c(cc1OC)CN(Cc1ccc(-c3ccc(OCCCOc4nonc4S(=O)(=O)c4ccccc4)cc3)cc1)CC2	0.38	Not Active	2.5	Not Active				
COc1cc2c(cc1OC)CN(Cc1ccc(-c3ccc(OCCCOc4nonc4Oc4ccccc4)cc3)cc1)CC2	1.18	Not Active	3.8	Not Active				
COc1cc2c(cc1OC)CN(Cc1ccc(-c3ccc(OCCCOc4nonc4[S+]([O-])c4ccccc4)cc3)cc1)CC2 (configuration not stated)	0.0013	Not Active	2.6	Not Active	> 100	Non-Toxic	Toxic	Toxic
COc1cc2c(cc1OC)CN(Cc1ccc(-c3ccc(OCCOc4nonc4OC)cc3)cc1)CC2	0.0006	Not Active	3.2	Active	> 100	Non-Toxic	Toxic	Toxic
COc1cc2c(cc1OC)CN(Cc1ccc(-c3ccc(OCCOc4nonc4C#N)cc3)cc1)CC2	1.2	Not Active	4.7	Not Active				
COc1cc2c(cc1OC)CN(Cc1ccc(-c3ccc(OCCCOc4nonc4Sc4ccccc4)cc3)cc1)CC2	1.17	Not Active	4.7	Not Active				
COc1cc2c(cc1OC)CN(Cc1ccc(-c3ccc(OCCCOc4nonc4-c4ccccc4)cc3)cc1)CC2	3.3	Not Active	20	Not Active				
